# Data reported in BindingDB's records for doi:10.1021/acs.jmedchem.5b00686 (University of Hawaii At Hilo, 2015).
# Biological target: Signal transducer and activator of transcription 3 (Homo sapiens, UniProt P40763)
# Test: Inhibition of Stat3 dimer DNA binding activity in human U373MG cells nuclear extract after 1.5 hrs by EMSA using radiolabeled probe hSIE
# Method in brief: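 Sub-confluent U251MG or U373MG cells treated with compound (5 μM for 0–24 h, or 0–5 μM for 1.5 h). Stat3:DNA bands scanned, quantified and plotted against concentration to derive IC50. Controls were 0.025% DMSO.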
# Signal transducer and activator of transcription 3, sequence (P40763 whole entry): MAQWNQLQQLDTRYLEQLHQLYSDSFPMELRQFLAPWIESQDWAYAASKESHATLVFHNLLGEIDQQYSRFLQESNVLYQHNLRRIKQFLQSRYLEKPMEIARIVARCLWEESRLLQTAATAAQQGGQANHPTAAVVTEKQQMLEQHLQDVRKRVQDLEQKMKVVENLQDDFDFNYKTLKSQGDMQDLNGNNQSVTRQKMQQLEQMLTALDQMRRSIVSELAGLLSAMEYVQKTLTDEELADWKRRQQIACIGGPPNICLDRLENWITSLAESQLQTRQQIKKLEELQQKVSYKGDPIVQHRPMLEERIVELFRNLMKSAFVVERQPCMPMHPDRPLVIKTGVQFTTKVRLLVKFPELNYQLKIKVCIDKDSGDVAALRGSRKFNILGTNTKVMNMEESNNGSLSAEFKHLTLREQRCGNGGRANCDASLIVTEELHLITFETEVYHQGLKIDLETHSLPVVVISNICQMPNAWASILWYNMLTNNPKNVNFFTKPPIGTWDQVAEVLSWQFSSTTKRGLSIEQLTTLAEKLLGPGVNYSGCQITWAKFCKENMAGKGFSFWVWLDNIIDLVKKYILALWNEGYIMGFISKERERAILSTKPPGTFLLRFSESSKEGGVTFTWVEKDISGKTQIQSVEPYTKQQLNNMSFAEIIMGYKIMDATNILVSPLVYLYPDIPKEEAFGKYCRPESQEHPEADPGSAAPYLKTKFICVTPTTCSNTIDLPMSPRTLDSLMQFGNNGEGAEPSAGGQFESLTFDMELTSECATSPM
row,IC50,Structure (SMILES)
1,4.1 µM,C/C=C(\C)C(=O)O[C@H]1C[C@@H](C)[C@]2(OC)CC[C@](C)(/C=C3/OC(=O)C(COC(C)=O)=C31)O2 [Vernolide-B]
2,2.4 µM,C/C=C(\C)C(=O)OCC1=C2/C(=C\[C@@]3(C)CC[C@](O)(O3)[C@H](C)C[C@@H]2O)OC1=O
